5 compounds from ChEMBL document CHEMBL1144182, “Antimicrobial and cytotoxic arylazoenamines. Part III: antiviral activity of selected classes of arylazoenamines” (Bioorg Med Chem, 2008) can be followed below.

Values after ≈ are worked out from the molar mass of the structure shown. Active and inactive are the calls of the source. No rule for the calls is given here.

Data set [1] deals with Vaccinia virus. In words: Antiviral activity against VV infected in Vero76 cells assessed as reduction in virus plaque formation after 4 days by MTT assay. Type of data set: functional, organism-based. Particulars: Orthopoxvirus vaccinia; Vero 76. For orientation: Formazan colour is commonly taken as a measure of viable cells.
Data set [2] relates to Vesicular stomatitis virus. In words: Antiviral activity against VSV infected in Vero76 cells assessed as reduction in virus plaque formation after 4 days by MTT assay. Type of data set: functional, organism-based. The settings on record: Vero 76.
Data set [3] in a line: Cytotoxicity against mock-infected human MT4 cells assessed as reduction in cell viability after 96 hrs by MTT assay. Type of data set: cell-based. In a few lines:
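Exponentially growing MT-4 cells seeded at 1 × 10^5 cells/mL in RPMI-1640 with 10% FCS, penicillin and streptomycin, with or without serial compound dilutions. Incubated at 37 °C, 5% CO2; viability read by MTT after 96 h. CC50 is the concentration reducing mock-infected cell viability by 50%.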

Data set [4] relates to Mammalian orthoreovirus 1. In words: Antiviral activity against Reo virus 1 infected in BHK21 cells assessed as protection against virus-induced cytopathogenicity after 4 days by MTT assay. Type of data set: functional, organism-based. Particulars: Mammalian orthoreovirus 1, BHK-21, 96 h. Background: Damage to the host cells serves as the signal in cytopathic effect assays.

The nature of data set [5]: Cytotoxicity against mock-infected MDBK cells assessed as reduction in cell viability after 96 hrs by MTT assay. Type of data set: cell-based, Bos taurus. The settings on record: cattle. In outline:
(§1)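 Cytotoxicity run in parallel with the antiviral assays. MDBK seeded at 6 × 10^5 and BHK at 1 × 10^6 cells/mL in maintenance medium with or without serial compound dilutions. Incubated 48–96 h at 37 °C, 5% CO2, then viability read by MTT. CC50 is the concentration reducing mock-infected cell viability by 50%.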

Data set [6] concerns Human immunodeficiency virus 1. Put plainly: Antiviral activity against HIV1 infected in MT4 cells assessed as virus-induced cytopathogenicity after 4 days. Type of data set: functional, organism-based.
The subject of data set [7] is Coxsackievirus B2. In words: Antiviral activity against CVB2 infected in Vero76 cells assessed as reduction in virus plaque formation after 4 days by MTT assay. Particulars: Enterovirus B, Vero 76, 96 h. Type of data set: functional, organism-based.
Data set [8] is described as follows: Cytotoxicity against mock-infected african green monkey Vero76 cells assessed as reduction in cell viability after 96 hrs by MTT assay. Type of data set: cell-based, Vero. Particulars: chlorocebus sabaeus.
Data set [9] concerns Yellow fever virus. Put plainly: Antiviral activity against YFV infected in BHK21 cells assessed as protection against virus-induced cytopathogenicity after 4 days by MTT assay. Type of data set: functional, organism-based. The settings on record: BHK-21, 96 h. In a few lines: (§2)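 MDBK (BVDV) or BHK-21 (YFV) cells were seeded at 3 × 10^4 or 5 × 10^4 cells/well respectively and grown overnight to confluent monolayers at 37 °C in 5% CO2. Monolayers were infected at m.o.i. 0.01 in serum-free medium. After 1 h, MEM Earle's with 1% FCS was added, with or without serial compound dilutions. After 3–4 days at 37 °C, viability was read by MTT. EC50 was taken as 50% protection from virus-induced cytopathogenicity.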

Data set [10] concerns Bovine viral diarrhea virus 1. Put plainly: Antiviral activity against BVDV infected in MDBK cells assessed as protection against virus-induced cytopathogenicity after 4 days by MTT assay. Type of data set: functional, organism-based. Particulars: Bovine viral diarrhea virus isolates and strains, 96 h. In a few lines:
as §2

Data set [11] in a line: Cytotoxicity against mock-infected BHK cells assessed as reduction in cell viability after 96 hrs by MTT assay. Type of data set: cell-based, Mesocricetus auratus. The settings on record: hamster. In outline: as §1
The test system of data set [12] is Poliovirus 1. In words: Antiviral activity against Sb1 virus infected in Vero76 cells assessed as reduction in virus plaque formation after 4 days by MTT assay. Type of data set: functional, organism-based. The settings on record: Enterovirus C, Sabin, Vero 76, 96 h.
Data set [13] deals with Respiratory syncytial virus. In words: Antiviral activity against RSV infected in Vero76 cells assessed as reduction in virus plaque formation after 4 days by MTT assay. The settings on record: human respiratory syncytial virus, Vero 76, 96 h. Type of data set: functional, organism-based.
Data set [14] deals with Candida. Put plainly: Antimicrobial activity against Candida.
In data set [15] the test system is Pseudomonas aeruginosa. In words: Antimicrobial activity against Pseudomonas aeruginosa. Type of data set: functional.

For the compound `CN1C=C(/N=N/c2ccc(Br)cc2)CCC1`, the result in data set [1], in data set [2] and in data set [6] was inactive. The cytotoxic concentration (CC50) at 96 h in data set [3] is 83 µM; in data set [5], > 100 µM; in data set [8] it was 100 µM; in [11], > 100 µM. In addition, the EC50 was 76 µM in data set [4]; > 100 µM in data set [7]; 100 µM in data set [9]; 60 µM in data set [10]; > 100 µM in data set [12]; 18 µM in [13].

`Fc1ccc(/N=N\C2=C3CCCCN3CCC2)cc1`: the result in [1], in data set [2] and in [6] was inactive. Besides, the CC50 at 96 h in [3] was 94 µM; in data set [5], 56 µM; in data set [8], > 100 µM; in data set [11], > 100 µM. Moreover, the concentration giving a half-maximal response (EC50) was 34 µM in data set [4]; 27 µM in data set [7]; 100 µM in data set [9]; > 56 µM in data set [10]; > 100 µM in data set [12]; > 100 µM in data set [13].

Consider `Clc1ccc(COC(Cn2ccnc2)c2ccc(Cl)cc2Cl)c(Cl)c1.O=[N+]([O-])O` (stereo unspecified) [MICONAZOLE NITRATE], for which the minimum inhibitory concentration (MIC) in data set [14] turned out to be 0.25 µg/mL.

`CCn1cc(C(=O)O)c(=O)c2cc(F)c(N3CCNCC3)cc21` [NORFLOXACIN] had an MIC in [15] of 4 µg/mL (≈ 12.5 µM).

For the compound `CN1C=C(/N=N/c2ccc(Cl)cc2)CCC1`, the result in data set [1], in data set [2] and in data set [6] was inactive. The 50% cytotoxic concentration (CC50) at 96 h in data set [3] is > 100 µM; in data set [5] it was 58 µM; in [8] it was 90 µM; in data set [11], > 100 µM. Also, the EC50 is 32 µM in [4]; 5 µM in data set [7]; > 100 µM in data set [9]; > 58 µM in data set [10]; 8 µM in data set [12]; 20 µM in [13].

For orientation: CC50 means the concentration at which the toxic effect on the cells reaches its halfway point. As usually defined, the EC50 is the concentration at which the effect is half-maximal. The MIC is the least concentration at which growth counts as inhibited.
